Results from different studies.
Compare with care: the assays were run in different laboratories.
EGFR G719S: Epidermal growth factor receptor (EGFR, Homo sapiens, UniProt P00533, G719S)
EGFR L861Q: Epidermal growth factor receptor (EGFR, Homo sapiens, UniProt P00533, L861Q)
EGFR L858R/T790M: Epidermal growth factor receptor (EGFR, Homo sapiens, UniProt P00533, L858R/T790M)
EGFR: Epidermal growth factor receptor (EGFR, Homo sapiens, UniProt P00533)
EGFR del746-750: Epidermal growth factor receptor (EGFR, Homo sapiens, UniProt P00533, del746-750)
EGFR G719C: Epidermal growth factor receptor (EGFR, Homo sapiens, UniProt P00533, G719C)
EGFR L858R: Epidermal growth factor receptor (EGFR, Homo sapiens, UniProt P00533, L858R)

Structure (SMILES) | target | effect on | mode | method | concentration | quantity | result
O=C(c1ccc(Nc2nccc(-c3cc4ccccc4s3)n2)cc1)N1CCC(N2CCCC2)CC1 | EGFR G719S | binding | – | competition with immobilised ligand | 1 µM | remaining binding | 94%
Nc1ncnc2occ(-c3ccc(NC(=O)Nc4cc(C(F)(F)F)ccc4F)cc3)c12 | Epidermal growth factor receptor (EGFR, Homo sapiens, UniProt P00533, T790M) | cell-free assay | – | – | 20 µM | remaining signal | 12%
CC(=O)c1c(NS(C)(=O)=O)c2cc(-c3ccc(Cl)cc3)c(-c3ccc(Cl)cc3Cl)nc2n(C)c1=O | EGFR L861Q | cell-free assay | – | competition with immobilised ligand | 1 µM | remaining binding | 100%
CC/C(=N\NC(=O)NCc1cccc(O)c1)c1ccc(O)c(C)c1O | EGFR L861Q | enzyme activity | inhibitor | – | 0.1 µM | inhibition | 0.4%
COc1ccnn2ncc(-c3ccnc(N(C)C)n3)c12 | EGFR L858R/T790M | binding | – | – | 1 µM | remaining binding | 93%
N#C/C(=C\c1ccc(O)c(O)c1)C(=O)NCc1ccccc1 | EGFR | cell-free assay | – | – | 0.5 µM | remaining signal | 72.4%
COc1cc(-c2cc(-c3ccc(N4CCNCC4)cc3)cnc2N)cc(OC)c1OC | EGFR L861Q | enzyme activity | inhibitor | – | 0.1 µM | inhibition | 6%
CC(=O)Nc1c(C(C)=O)c(=O)n(C)c2nc(-c3ccc(Cl)cc3Cl)c(-c3ccc(Cl)cc3)cc12 | EGFR del746-750 | cell-free assay | – | competition with immobilised ligand | 1 µM | remaining binding | 92%
COc1cc2ncnc(Nc3ccc(Oc4ccccc4)c(C)c3C)c2cc1OC | EGFR L858R/T790M | enzyme activity | inhibitor | – | 1 µM | inhibition | 17%
C=CC(=O)Nc1cc(Nc2nc(N3CCc4sccc4C3)c3cccnc3n2)c(OC)cc1N(C)CCN(C)C | EGFR L858R/T790M | enzyme activity | inhibitor | ELISA | 0.1 µM | inhibition | 19.2%
O=C(NCc1ncc(C(F)(F)F)cc1Cl)c1ccc2c(c1)C1(CCS(=O)(=O)CC1)[C@H](C1CC1)N2S(=O)(=O)c1ccc(F)cc1 | Epidermal growth factor receptor (EGFR, Homo sapiens, UniProt P00533, A750P/del747-749) | cell-free assay | – | competition with immobilised ligand | 1 µM | remaining binding | 97%
c1cnn2ncc(-c3ccnc(N4CCC45COC5)n3)c2c1 | EGFR del746-750 | binding | – | – | 1 µM | remaining binding | 89%
CC(C)[C@@H]1NC(=O)[C@H](CCCNC(=N)N)NC(=O)[C@H](Cc2ccc(O)cc2)NC(=O)[C@H](C(C)C)NC(=O)[C@H](C(C)C)NC(=O)[C@H](CCCNC(=N)N)NC(=O)[C@H](CC(=O)O)NC(=O)[C@H](CC(=O)O)NC(=O)CCNC(=O)[C@H](Cc2ccc(O)cc2)NC(=O)[C@H](Cc2ccc(O)cc2)NC(=O)[C@H](Cc2ccccc2)NC(=O)[C@@H](Cc2ccc(O)cc2)NC(=O)CSC[C@@H](C(=O)NCC(N)=O)NC(=O)CCNC1=O | EGFR | binding | – | SPR | – | kon | 258000 M⁻¹ s⁻¹
Cn1nc(C(F)(F)F)cc1-c1cnc(N2CCc3cc(S(=O)(=O)Nc4c(F)cc(Cl)cc4F)cc(N4CCCC4=O)c32)nc1 | Epidermal growth factor receptor (EGFR, Homo sapiens, UniProt P00533, del752-759) | cell-free assay | – | competition with immobilised ligand | 1 µM | remaining binding | 100%
C[C@H]1CCN(c2nccc(-c3cnn4ncccc34)n2)C1 | EGFR G719C | binding | – | – | 1 µM | remaining binding | 85%
Cc1ccc(C(=O)NCc2ccsc2)cc1C#Cc1cn(C(C)C)c2ncnc(N)c12 | EGFR L858R | enzyme activity | inhibitor | – | 1 µM | activity vs control | 56%
O=C(Nc1cccnn1)N1CC(C/C=C/c2cncc(Oc3ccc(C(F)(F)F)cn3)n2)C1 | EGFR G719C | cell-free assay | – | competition with immobilised ligand | 1 µM | remaining binding | 100%
N[C@@H]1CCN(c2nccc(-c3cnn4ncccc34)n2)C1 | EGFR L861Q | binding | – | – | 1 µM | remaining binding | 92%
Cc1cc(NC(=O)c2cccc(S(F)(F)(F)(F)F)c2)cc(-n2ccn3nc(-c4cccnc4)cc23)c1 | EGFR G719S | cell-free assay | – | competition with immobilised ligand | 1 µM | remaining binding | 100%
Cc1ccc(C(=O)Nc2ccc(CN3CCN(C)CC3)c(C(F)(F)F)c2)cc1C#Cc1cnc2cccnn12 | EGFR L858R | cell-free assay | – | – | 23.5 nM | remaining signal | 95%
